The values below come from ChEMBL document CHEMBL2069283, “C-N bond formation under Cu-catalysis: synthesis and in vitro evaluation of N-aryl substituted thieno[2,3-d]pyrimidin-4(3H)-ones against chorismate mutase” (Bioorg Med Chem, 2012).

A value given as a limit tells only on which side of the number the result lay.

Test [1] addresses T1, Intracellular chorismate mutase (Mycobacterium tuberculosis, UniProt P9WIC1).
T1 sequence (P9WIC1 whole entry): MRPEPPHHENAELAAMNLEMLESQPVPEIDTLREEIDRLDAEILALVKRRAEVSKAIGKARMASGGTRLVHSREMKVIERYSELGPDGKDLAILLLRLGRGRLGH
Description: Inhibition of Mycobacterium tuberculosis chorismate mutase using chorismate substrate in dose response study by spectrophotometry.

Test [2] concerns the target T2, Intracellular chorismate mutase (Mycobacterium tuberculosis) (UniProt P9WIC1).
T2 sequence (whole entry): T1 sequence (P9WIC1 whole entry)
Description: Inhibition of Mycobacterium tuberculosis chorismate mutase at 50 uM using chorismate substrate by spectrophotometry. Put shortly:
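His-tagged MtCM expressed in E. coli BL21(DE3) and purified by Ni-NTA. Started with 180 pmol enzyme, 5 min at 37 °C, stopped with 1 N HCl. Prephenate formation read at A274 against no-enzyme blanks. % inhibition = 100 − residual activity.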

In test [1], `COc1cc(CCNc2c([N+](=O)[O-])cc(C(=O)O)cc2S(N)(=O)=O)cc(OC)c1` registered an IC50 below 10 µM.
In turn, `O=Cc1cccc(-n2cnc3sc4c(c3c2=O)CCCC4)c1` yielded an inhibition in test [2] of 45.3%.
For the compound `O=c1c2c3c(sc2ncn1-c1ccc(F)cc1)CCCCC3`, the inhibition in test [2] is 14.6%.
Same read-out and setting: then `CC(C)(C)OC(=O)N1CCc2c(sc3ncn(-c4ccccc4)c(=O)c23)C1`, with 37.2%.
On to `O=c1c2c3c(sc2ncn1-c1ccccc1)CCCC3`, for which the inhibition in test [2] is 35.6%.
On the same count and under the same terms, with `Cc1csc2ncn(-c3ccc(F)cc3)c(=O)c12` the figure was 17.7%; with `O=C(c1ccccc1I)N1CCc2c(sc3ncn(-c4ccccc4)c(=O)c23)C1`, 12.6%.
The compound `COc1cccc(-n2cnc3sc4c(c3c2=O)CCCC4)c1` displayed an inhibition in test [2] of 47%. The IC50 in test [1] amounted to 19.8 µM.
As to `O=c1c2c3c(sc2ncn1-c1cccc(Cl)c1)CCCC3`, the inhibition in test [2] was 42.5%.
Still for that read-out and setting: with `O=c1c2c3c(sc2ncn1-c1ccc(F)cc1)CCCC3` the figure was 12.8%; with `O=c1c2c3c(sc2ncn1-c1ccccc1)CCCCC3`, 13%; with `O=c1c2c3c(sc2ncn1-c1ccccc1)CNCC3`, 36.2%.
`CC(C)(C)OC(=O)N1CCc2c(sc3ncn(-c4cccc(C=O)c4)c(=O)c23)C1` yielded an inhibition in test [2] of 49.9%. In test [1], this compound displayed an IC50 of 23.9 µM.
In test [2], `O=c1c2c3c(sc2ncn1-c1ccc2ccccc2c1)CCCC3` came in with an inhibition of 33%.
